According to ChEMBL document CHEMBL5647695, “Cyclin-dependent kinase 9 (CDK9) is a novel prognostic marker and therapeutic target in osteosarcoma” (EBioMedicine, 2019):
Active and inactive are the calls of the source. The rule behind the calls is not given here.

Columns and labels:
[1] = tested on: U2OS; assay: Effect on RNAPII total protein expression in human U2OS cells at 2.5 to 20 uM incubated for 48 hrs by Western blot analysis; type: functional, cell-based; settings: dose 2.5-20 µM
How it was run: (§1)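 Cells seeded in 6-well plates (6 × 10^5 cells/well) and treated with 2.5, 5, 10, 20 μM for 48 h. RIPA lysates resolved by SDS-PAGE and blotted to nitrocellulose. Primary antibodies to CDK9, RNAPII ser2, total RNAPII, MCL-1, BIRC5 and tubulin (1:1000, 4 °C overnight), then IR-dye secondaries; infrared imaging. Densitometry relative to tubulin, mean ± SE in triplicate.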

[2] = tested on: U2OS; assay: Cytotoxicity against human U2OS cells assessed as inhibition of cell proliferation incubated for 5 days by MTT assay; type: functional, cell-based
How it was run: (§2)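 Cells in RPMI 1640 with 10% FBS, seeded at 4 × 10^3 cells/well in 96-well plates and exposed to 0, 2.5, 5, 10, 20 μM for 5 days. MTT (5 mg/mL stock) added for 4 h at 37 °C; formazan dissolved in acid isopropanol and read at 490 nm. IC50 from the dose–response; mean ± SE of 2 experiments in triplicate.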

[3] = tested on: KHOS/NP; assay: Cytotoxicity against human KHOS/NP cells assessed as inhibition of cell proliferation incubated for 5 days by MTT assay; type: functional, cell-based; how it was run: as §2
[4] = tested on: U2OS; assay: Cytotoxicity against human U2OS cells assessed as morphological changes incubated for 3 days by microscopic analysis; type: functional, cell-based; settings: dose 2.5-20 µM, time 3.0 day
How it was run: (§3)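 Cells treated with 0, 2.5, 5, 10, 20 μM for 72 h, then examined by light microscopy for morphology and number of viable cells.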

[5] = tested on: KHOS/NP; assay: Cytotoxicity against human KHOS/NP cells assessed as morphological changes incubated for 3 days by microscopic analysis; type: functional, cell-based; settings: dose 2.5-20 µM, time 3.0 day; how it was run: as §3
[6] = tested on: U2OS; assay: Cytotoxicity against human U2OS cells assessed as reduction in viable cell number incubated for 3 days by microscopic analysis; type: functional, cell-based; settings: dose 2.5-20 µM, time 3.0 day; how it was run: as §3
[7] = tested on: KHOS/NP; assay: Cytotoxicity against human KHOS/NP cells assessed as reduction in viable cell number incubated for 3 days by microscopic analysis; type: functional, cell-based; settings: dose 2.5-20 µM, time 3.0 day; how it was run: as §3
[8] = molecular target: Cyclin-dependent kinase 9 (Homo sapiens) (UniProt P50750); assay: Inhibition of CDK9 in human U2OS cells assessed as reduction in phosphorylated RNAPII protein expression at Ser2 residue incubated for 48 hrs by Western blot analysis; type: cell-based; settings: dose 2.5-20 µM; how it was run: as §1
[9] = molecular target: Cyclin-dependent kinase 9 (Homo sapiens) (UniProt P50750); assay: Inhibition of CDK9 in human KHOS/NP cells assessed as reduction in phosphorylated RNAPII protein expression at Ser2 residue incubated for 48 hrs by Western blot analysis; type: cell-based; settings: dose 2.5-20 µM; how it was run: as §1
[10] = molecular target: Cyclin-dependent kinase 9 (Homo sapiens) (UniProt P50750); assay: Inhibition of CDK9 in human U2OS cells assessed as reduction in MCL-1 protein expression incubated for 48 hrs by Western blot analysis; type: cell-based; settings: dose 2.5-20 µM; how it was run: as §1
[11] = molecular target: Cyclin-dependent kinase 9 (Homo sapiens) (UniProt P50750); assay: Inhibition of CDK9 in human KHOS/NP cells assessed as reduction in MCL-1 protein expression incubated for 48 hrs by Western blot analysis; type: cell-based; settings: dose 2.5-20 µM; how it was run: as §1
[12] = molecular target: Cyclin-dependent kinase 9 (Homo sapiens) (UniProt P50750); assay: Inhibition of CDK9 in human U2OS cells assessed as reduction in BIRC5 protein expression incubated for 48 hrs by Western blot analysis; type: cell-based; settings: dose 2.5-20 µM; how it was run: as §1
[13] = molecular target: Cyclin-dependent kinase 9 (Homo sapiens) (UniProt P50750); assay: Inhibition of CDK9 in human KHOS/NP cells assessed as reduction in BIRC5 protein expression incubated for 48 hrs by Western blot analysis; type: cell-based; settings: dose 2.5-20 µM; how it was run: as §1
[14] = tested on: KHOS/NP; assay: Effect on RNAPII total protein expression in human KHOS/NP cells at 2.5 to 20 uM incubated for 48 hrs by Western blot analysis; type: functional, cell-based; settings: dose 2.5-20 µM; how it was run: as §1
[15] = tested on: U2OS; assay: Effect on CDK9 protein expression in human U2OS cells at 2.5 to 20 uM incubated for 48 hrs by Western blot analysis; type: functional, cell-based; settings: dose 2.5-20 µM; how it was run: as §1
[16] = tested on: KHOS/NP; assay: Effect on CDK9 protein expression in human KHOS/NP cells at 2.5 to 20 uM incubated for 48 hrs by Western blot analysis; type: functional, cell-based; settings: dose 2.5-20 µM; how it was run: as §1
[17] = tested on: U2OS; assay: Induction of apoptosis in human U2OS cells assessed as viable cells at 10 uM by Annexin V/PI staining based flow cytometry analysis (reference value: 94.5%); type: functional; settings: read-out: Activity
[18] = tested on: U2OS; assay: Induction of apoptosis in human U2OS cells assessed as early apoptotic cells at 10 uM by Annexin V/PI staining based flow cytometry analysis (reference value: 5%); type: functional
[19] = tested on: U2OS; assay: Induction of apoptosis in human U2OS cells assessed as late apoptotic cells at 10 uM by Annexin V/PI staining based flow cytometry analysis (reference value: 0.4%); type: functional
[20] = tested on: U2OS; assay: Induction of apoptosis in human U2OS cells assessed as dead cells at 10 uM by Annexin V/PI staining based flow cytometry analysis (reference value: 0.1%); type: functional
[21] = tested on: KHOS/NP; assay: Induction of apoptosis in human KHOS/NP cells assessed as viable cells at 10 uM by Annexin V/PI staining based flow cytometry analysis (reference value: 94.1%); type: functional; settings: read-out: Activity
[22] = tested on: KHOS/NP; assay: Induction of apoptosis in human KHOS/NP cells assessed as early apoptotic cells at 10 uM by Annexin V/PI staining based flow cytometry analysis (reference value: 5.3%); type: functional
[23] = tested on: KHOS/NP; assay: Induction of apoptosis in human KHOS/NP cells assessed as late apoptotic cells at 10 uM by Annexin V/PI staining based flow cytometry analysis (reference value: 0.3%); type: functional
[24] = tested on: U2OS; assay: Inhibition of colony formation in human U2OS cells assessed as reduction in colony number and size incubated for 12 days by Giemsa staining based analysis; type: functional, cell-based; settings: dose 5-10 µM, time 12.0 day
How it was run: (§4)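 Seeded at 150 cells/well in 12-well plates with 0, 5 or 10 μM inhibitor; 12 days at 37 °C. Colonies fixed 10 min in methanol, stained 20 min with 10% Giemsa and photographed.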

[25] = tested on: KHOS/NP; assay: Inhibition of colony formation in human KHOS/NP cells assessed as reduction in colony number and size incubated for 12 days by Giemsa staining based analysis; type: functional, cell-based; settings: dose 5-10 µM, time 12.0 day; how it was run: as §4
[26] = tested on: U2OS; assay: Inhibition of cell migration in human U2OS cells at 10 uM by wound healing assay; type: functional, cell-based; settings: time 24-72 hrs
How it was run: (§5)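 Monolayers of 4 × 10^5 cells/well in 6-well plates, grown overnight, scratched with two parallel lines, then exposed to 10 μM in 2% FBS medium for 72 h. Photographed at 0, 24, 48, 72 h; width measured at five sites per image. Migration distance = (width at 0 h − width at time point)/2.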

[27] = tested on: KHOS/NP; assay: Inhibition of cell migration in human KHOS/NP cells at 10 uM by wound healing assay; type: functional, cell-based; settings: time 24-72 hrs; how it was run: as §5
[28] = tested on: U2OS; assay: Antitumor activity against human U2OS cells cultured as 3D spheroids assessed as reduction in spheroid diameter at 10 uM incubated for 12 days with media replacement for every 24 to 48 hrs and measured every 2 days by Calcein AM staining based fluorescence microscopic analysis relative to control; type: functional; design: scale not given: the % may be the effect or the level left; settings: time 12 day
How it was run: (§6)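 Spheroids grown in 3D hydrogel culture plates, 2 × 10^5 cells/well, with 10 μM inhibitor added at seeding; untreated cells as blank control. 37 °C, 5% CO2, medium changed every 24–48 h. Diameter photographed every 2 days; at 12 days spheroids harvested, stained 15 min with 0.25 μM Calcein AM and imaged by fluorescence microscopy. Mean ± SE of 2 experiments in triplicate.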

[29] = tested on: KHOS/NP; assay: Antitumor activity against human KHOS/NP cells cultured as 3D spheroids assessed as reduction in spheroid diameter at 10 uM incubated for 12 days with media replacement for every 24 to 48 hrs and measured every 2 days by Calcein AM staining based fluorescence microscopic analysis relative to control; type: functional; design: scale not given: the % may be the effect or the level left; settings: time 12 day; how it was run: as §6

Cyclin-dependent kinase 9 (Homo sapiens), sequence (P50750 whole entry): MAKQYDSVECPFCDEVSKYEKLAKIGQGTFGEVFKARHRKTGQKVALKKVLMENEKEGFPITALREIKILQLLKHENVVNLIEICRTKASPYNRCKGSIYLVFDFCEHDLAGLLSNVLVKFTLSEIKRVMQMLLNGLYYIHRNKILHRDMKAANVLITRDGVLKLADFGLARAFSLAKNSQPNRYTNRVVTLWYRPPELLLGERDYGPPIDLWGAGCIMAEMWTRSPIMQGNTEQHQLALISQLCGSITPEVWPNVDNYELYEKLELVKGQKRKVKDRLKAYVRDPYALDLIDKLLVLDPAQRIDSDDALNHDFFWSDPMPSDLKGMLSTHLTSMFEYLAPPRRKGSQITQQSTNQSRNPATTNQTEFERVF

## COc1ccccc1-c1cc(Nc2cccc(CS(N)(=O)=O)c2)ncn1
[1]
  Activity: inactive
[2]; 120 h
  IC50: 5.8 µM
[2]; time 5.0 day
  Activity: Dose-Dependent Effect
[3]; 120 h
  IC50: 6.5 µM
[3]; time 5.0 day
  Activity: Dose-Dependent Effect
[4]
  Activity: Dose-Dependent Effect
[5]
  Activity: Dose-Dependent Effect
[6]
  Activity: Dose-Dependent Effect
[7]
  Activity: Dose-Dependent Effect
[8]
  inhibition: Dose-Dependent Effect
[9]
  inhibition: Dose-Dependent Effect
[10]
  inhibition: Dose-Dependent Effect
[11]
  inhibition: Dose-Dependent Effect
[12]
  inhibition: Dose-Dependent Effect
[13]
  inhibition: Dose-Dependent Effect
[14]
  Activity: inactive
[15]
  Activity: inactive
[16]
  Activity: inactive
[17]
  viability at 10 µM: 91.8%
[18]
  Activity: 6.4%
[19]
  Activity: 1.5%
[20]
  Activity: 0.3%
[21]
  viability at 10 µM: 88.5%
[22]
  Activity: 2.8%
[23]
  Activity: 6%
[24]
  inhibition: Dose-Dependent Effect
[25]
  inhibition: Dose-Dependent Effect
[26]
  inhibition: Dose-Dependent Effect
[27]
  inhibition: Dose-Dependent Effect
[28]
  Activity: 57.4%
[29]
  Activity: 48.8%
